Screening data from PubChem.
Compounds with a hit are over-represented: about 1.8% of the library has one in this group of screens.
M5 ag – agonists of human muscarinic M5 receptor (CHRM5); hit rate 0.19% among 360,000; P08912; activation, % at 3 µM; CHO-K1 hM5 cells, Fluo-8 calcium fluorescence; 0% DMSO wells, 100% maximal acetylcholine response;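 active = activation above the run's mean over test compounds plus 3 SD, cut at about 23% in these data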;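 note: signal is peak over basal fluorescence ratio across the kinetic read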
CHRM4 PAM – positive allosteric modulators of human muscarinic M4 receptor | P08173 | CHO-K1 hM4/Gqi5, Fluo-8 calcium fluorescence, ACh EC20; 0% = ACh EC20, 100% = maximal ACh | activation, % at 3 µM | hit rate 0.4% among 360,000 | AID 624126;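 active = activation above its plate's cutoff, the mean activation of sample wells plus 3 SD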
Target sequence (P08173 whole entry, looked up): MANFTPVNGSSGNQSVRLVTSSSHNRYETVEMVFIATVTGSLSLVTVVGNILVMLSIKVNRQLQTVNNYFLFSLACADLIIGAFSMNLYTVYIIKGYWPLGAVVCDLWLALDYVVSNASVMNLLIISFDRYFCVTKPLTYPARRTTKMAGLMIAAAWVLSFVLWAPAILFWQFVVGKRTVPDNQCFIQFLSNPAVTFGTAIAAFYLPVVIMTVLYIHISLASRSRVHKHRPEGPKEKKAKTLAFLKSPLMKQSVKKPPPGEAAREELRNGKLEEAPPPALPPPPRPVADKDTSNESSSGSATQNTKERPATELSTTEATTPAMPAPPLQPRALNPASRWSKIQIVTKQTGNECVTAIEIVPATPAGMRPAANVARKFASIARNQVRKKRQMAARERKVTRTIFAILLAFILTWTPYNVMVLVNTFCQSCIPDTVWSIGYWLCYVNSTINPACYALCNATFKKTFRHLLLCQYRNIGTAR
M4 ag – agonists of human muscarinic M4 receptor (CHRM4) | P08173 | CHO-K1 hM4/Gqi5, Fluo-8 calcium fluorescence; vehicle 0%, full acetylcholine response 100% | activation, % at 3 µM | hit rate 0.14% among 360,000 | AID 624127;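 active = activation above the run mean over all test wells plus 3 SD, cut at about 32% in these data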;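 note: peak over basal fluorescence ratio per well then scaled between controls; 0% = DMSO wells and 100% = acetylcholine at EC100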
M5 antag – antagonists of human muscarinic M5 receptor (CHRM5); P08912; CHO-hM5 cells, Fluo-8 calcium fluorescence, ACh EC80; inhibition, % at 3 µM; hit rate 0.59% among 360,000; AID 624040;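 active = inhibition above a per-plate cutoff, the mean of that plate's test compounds plus 3 SD, cut at about 27% in these data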;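 note: 0% = acetylcholine EC80 with DMSO and 100% = DMSO without agonist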
M4 antag – blocks acetylcholine activation of human M4 receptor; P08173; CHO-hM4 cells, ACh EC80, Fluo-8 calcium fluorescence; inhibition, % at 3 µM; hit rate 0.73% among 360,000;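 active = inhibition above its plate's cutoff, the mean inhibition of sample wells plus 3 SD, cut at about 27% in these data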;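 note: 0% = acetylcholine EC80 with DMSO and 100% = DMSO without agonist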
CHRM5 PAM – CHRM5 positive allosteric modulation. P08912. CHO-K1 hM5, Fluo-8 calcium, ACh EC20 PAM; 0% = ACh EC20, 100% = ACh EC100. hit rate 0.3% among 360,000. activation, % at 3 µM;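 active = activation above the run cutoff, the mean activation of all test compounds plus 3 SD, cut at about 18% in these data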
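System – CHO-K1 hM5 cells · Compound – 3 µM, single dose · Incubation – compound preincubation 140 s before EC20 acetylcholine addition · Technique – Fluo-8 calcium fluorescence · Measure – Max/basal fluorescence ratio as % of EC20–EC100 ACh window · Benchmarks – low control EC20 acetylcholine (0%), high control EC100 acetylcholine (100%) · Replication – singlicate, one well per test compound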
An asterisk follows results filed as active.

SMILES | M5 ag | CHRM4 PAM | M4 ag | M5 antag | M4 antag | CHRM5 PAM
COC(=O)C1=C(c2ccc(F)cc2OCc2ccccc2)C[C@@H]2CC[C@H]1N2C(=O)NCc1ccccc1OC | -10.6 | -15.7 | 0.8 | 12.3 | 32.8* | -37.6
CCCn1ncc(CN2CCCC(C(=O)c3cccc(OC)c3)C2)c1C (stereo not drawn) | -10.5 | -23.2 | 1.3 | 15.6 | 55.5* | -19.3
CC(=O)O/C(=C1\CC2C3CC=C4CC(OC(C)=O)CCC4(C)C3CCC2(C)C1=O)C(F)(F)F (stereo not drawn) | -0.8 | 2.5 | 3.9 | 12.7 | -2.7 | 1.5
CN1C2CCC1CC(OC(=O)c1ccc(Cl)cc1)(C(=O)O)C2 (stereo not drawn) | -2.9 | 28.8* | 1.1 | -2.7 | 16.0 | 5.2
CCOC(=O)c1c(NS(=O)(=O)c2ccccc2)n(CCCOC)c2nc3ccccc3nc12 | 6.6 | 22.7* | 2.8 | 21.7 | 0.3 | 13.3
O=C(Cc1ccccc1)Oc1cccc(N2C(=O)CCC2=O)c1 | 4.8 | -3.1 | -0.1 | -0.7 | 1.2 | -5.1
C[n+]1c(-c2ccccc2)cc(CCCCc2cc(-c3ccccc3)[n+](C)c(-c3ccccc3)c2)cc1-c1ccccc1 | -16.3 | -21.1 | 0.5 | 19.8 | 46.5* | -22.9
CN1CCN(C(=O)COc2ccc(S(=O)(=O)NC3CCCCC3)cc2Cl)CC1 | 2.4 | 4.2 | 1.4 | -19.0 | -3.4 | 20.6*
O=C(CN1CC(c2ccccc2)CC1=O)Nc1ccc(F)cc1 (stereo not drawn) | 0.7 | 6.1 | 0.7 | 1.8 | -21.0 | -5.9
CC[C@]12CC[C@H](O)CC1=CCC1C2CC[C@]2(C)C(=O)CCC12 (stereo partly drawn) | -1.2 | -8.9 | 4.5 | 7.9 | 1.6 | -2.0
Cc1cc(C)nc(N2Cc3ccccc3C2=N)n1 | -9.0 | -3.9 | 0.0 | 3.7 | 1.0 | 3.9
C[C@H]1CC[C@@H]2N(C1)C[C@H]1[C@@H]3C[C@H]4[C@@H](CC(=O)[C@H]5C[C@@H](O)CC[C@@]54C)[C@@H]3CC[C@H]1[C@]2(C)O | -5.9 | -18.2 | 1.1 | 1.0 | 84.5* | -7.7
C[C@H]1OC[C@@H](C[N+](C)(C)C)O1 | 107.3* | -19.4 | 98.4* | 95.8* | 72.7* | -12.0
C[C@]12CC[C@H](O)CC1C(=O)CC1C2CC[C@@]2(C)C1CC[C@@H]2O (stereo partly drawn) | -5.4 | 3.6 | 1.8 | -2.8 | -11.8 | -3.1
O=C(c1cccs1)C1CN2CCC1CC2 (stereo not drawn) | -7.3 | -16.2 | -0.2 | 13.4 | -0.6 | -12.5
Cc1cc(C=O)c(C)n1CC1CCCO1 (stereo not drawn) | -6.8 | 4.2 | 0.6 | -11.4 | -9.0 | 18.4*
CC12C=CC(=O)CC1CCC1C2CCC2(C)C(O)C(O)CC12 (stereo not drawn) | 4.5 | -8.0 | 18.8 | 34.6* | 18.9 | -24.1
O=S(=O)(NC1CN2CCC1CC2)c1ccc(Cl)cc1 (stereo not drawn) | -7.2 | 0.2 | 0.6 | 17.0 | 0.9 | -2.7
COC(=O)C1=C(c2cccc(OCc3ccccc3)c2)C[C@@H]2CC[C@H]1N2C(=O)NCc1ccc(F)cc1 | -12.8 | -13.2 | 2.1 | 27.2* | 15.7 | -30.8
Cn1nnc(CC[N+](C)(C)C)n1 | 75.7* | -1.5 | 3.1 | 65.2* | 1.2 | -27.7
COc1ccc(-n2nnnc2C(c2cccc(OC)c2OC)N2CCC(n3c(=O)[nH]c4ccccc43)CC2)cc1 (stereo not drawn) | 15.1 | -8.4 | 17.5 | 8.8 | 17.6 | -16.3
CCOc1ccc(C(=O)OC2CC3CCC(C2)N3C)cc1 (stereo not drawn) | -10.6 | -0.9 | 0.8 | 12.1 | 3.7 | -21.3
C[N+](C)(C)Cc1ccccc1 | 89.4* | -6.0 | 6.7 | 64.5* | -10.6 | -20.3
CCOC(=O)CNC(=O)CSP(=S)(OCC)OCC | 5.3 | 32.8* | 1.2 | -6.1 | -0.6 | -2.0
COc1ccccc1CCNC1C2CC3CC(C2)CC1C3 (stereo not drawn) | -8.2 | -14.5 | 1.1 | 7.8 | 31.6* | -6.6
SMILES | M5 ag | CHRM4 PAM | M4 ag | M5 antag | M4 antag | CHRM5 PAM
C#CCN1CCN(c2ccc(F)cc2)CC1 | 1.4 | 2.6 | 0.0 | 9.7 | -4.2 | -1.1
O=C1NC(=O)C(=Cc2ccc(-c3ccc(F)cc3O)o2)C(=O)N1 | 25.0* | 26.2* | 12.0 | 15.9 | -6.3 | 5.0
COC(=O)NC(=C(Cl)Cl)P(=O)(c1ccccc1)c1ccccc1 | 2.2 | 31.4* | 0.5 | -16.9 | 2.6 | 15.8
O=C(CCc1ccccc1)N1Cc2cc(N3CCCCC3)ccc2-n2nncc2C1 | -1.6 | -11.5 | 3.1 | 3.5 | -4.0 | -4.9
CCCC(=O)NC1=C(N2CC2)C(=O)C(NC(=O)CCC)=C(N2CC2)C1=O | -0.5 | 15.3 | 0.3 | 4.9 | -2.2 | 14.8
O=C(Oc1ccc([N+](=O)[O-])cc1)N1CCC(N2CCCCC2)CC1 | -8.5 | -16.9 | -0.3 | 3.6 | 56.5* | -4.4
CC(C)COC(=O)c1ccccc1C(=O)OCC(C)C | -1.0 | 2.5 | 0.7 | 8.2 | -4.8 | 2.0
O=C(OCc1ccccc1)N1CCC2CC1c1cc(N3Cc4ccccc4-n4nncc4C3)ccc12 (stereo not drawn) | 0.1 | -6.3 | 0.2 | 7.6 | -1.2 | -4.3
O=C1C2CCN(CC2)[C@@H]1Cc1ccc2ccccc2c1O | -5.7 | -23.0 | 2.2 | 30.1* | 47.4* | -17.5
c1cc(OCCN2CC2)ccn1 | 0.9 | -1.7 | 0.1 | 10.3 | -6.3 | 3.0
Cc1ccc(C(=O)N/C(=C\Cl)P(=O)(c2ccccc2)c2ccccc2)cc1 | -3.4 | 1.0 | 0.7 | -12.7 | -4.9 | 0.6
COC(=O)C1=C(c2ccccc2)C[C@@H]2CC[C@H]1N2C | -11.0 | -20.4 | 0.9 | 62.7* | 21.3 | -39.5
CC[C@H]1c2ccccc2[C@@H]2CC[C@H]1N2c1ccccc1 | -3.1 | -5.4 | -2.7 | -2.5 | -2.2 | -0.8
COC(=O)C1=C(C)NC(=S)NC1c1ccc(N(CCCl)CCCl)cc1Cl (stereo not drawn) | 9.3 | 8.6 | -1.2 | -28.5 | -5.9 | 18.2*
COc1ccc(NS(=O)(=O)c2ccc(OCC(=O)N3CCN(C)CC3)cc2)cc1Cl | -4.2 | 0.6 | 3.0 | -3.0 | -10.0 | -2.8
Cc1ccccc1-c1ccc2c(c1)C1c3c(-c4ccccc4)nnn3-c3ccccc3C(=O)N1CC2 (stereo not drawn) | 2.3 | 13.9 | 3.2 | 4.2 | -17.4 | -2.1
CC1OC(OC2CC(O)C3(CO)C4C(O)CC5(C)C(C6=CC(=O)OC6)CCC5(O)C4CCC3(O)C2)C(O)C(O)C1O (stereo not drawn) | 2.8 | 8.6 | 0.3 | -1.6 | -6.9 | 1.1
C[N+](C)(C)CC#CCN1CCCC1=O | 99.0* | -19.6 | 107.4* | 97.8* | 95.4* | -13.3
COc1ccc(-n2nnnc2C(c2ccccc2)N2CCC(n3c(=O)[nH]c4ccccc43)CC2)cc1 (stereo not drawn) | 6.0 | -12.0 | 18.9 | 22.5 | 24.8 | -18.2
